Ki and Km data for seven molecules are collected here from ChEMBL document CHEMBL1123194, “Isozyme-specific enzyme inhibitors. 11. L-homocysteine-ATP S-C5' covalent adducts as inhibitors of rat methionine adenosyltransferases” (J Med Chem, 1986).

Series [1] deals with T1, S-adenosylmethionine synthetase (MAT 1 and MAT 2) (Rattus norvegicus, UniProt P13444+P18298). Description: Inhibition constant was evaluated on novikoff hepatoma (MAT-T) form of rat methionine adenosyltransferase, when ATP was the variable substrate (60 uM). Format: protein assay. The conditions noted are these: in the assay text read “120 uM” for “60 uM”. An outline of the steps: (§1)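 Rat MAT-2 and MAT-T, partially purified as described in earlier work. Assayed at 37 °C for 10 min in duplicate in 150 mM KCl, 15 mM MgCl2, 5 mM dithiothreitol, 50 mM Tris-HCl, pH 8.2, with L-[methyl-14C]methionine and MgATP. Six to eight levels of the variable substrate (0.5-4.0 × KM), two inhibitor levels plus no-inhibitor controls. Product captured on phosphocellulose disks and counted by scintillation. Blanks lacked ATP.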

In series [2] the target is T1, S-adenosylmethionine synthetase (MAT 1 and MAT 2). In words: Inhibition constant was evaluated on novikoff hepatoma (MAT-T) form of rat methionine adenosyltransferase, when methionine was the variable substrate (2 mM). Format: protein assay. A digest of the protocol: as §1
For series [3], the target named is S-adenosylmethionine synthase isoform type-2 (Rattus norvegicus, UniProt P18298). Description: Inhibition constant was evaluated with kidney Methionine adenosyltransferase II form of rat methionine adenosyltransferase, when ATP was the variable substrate (60 uM). A digest of the protocol: as §1
Chain of S-adenosylmethionine synthase isoform type-2 (P18298 whole entry, canonical isoform): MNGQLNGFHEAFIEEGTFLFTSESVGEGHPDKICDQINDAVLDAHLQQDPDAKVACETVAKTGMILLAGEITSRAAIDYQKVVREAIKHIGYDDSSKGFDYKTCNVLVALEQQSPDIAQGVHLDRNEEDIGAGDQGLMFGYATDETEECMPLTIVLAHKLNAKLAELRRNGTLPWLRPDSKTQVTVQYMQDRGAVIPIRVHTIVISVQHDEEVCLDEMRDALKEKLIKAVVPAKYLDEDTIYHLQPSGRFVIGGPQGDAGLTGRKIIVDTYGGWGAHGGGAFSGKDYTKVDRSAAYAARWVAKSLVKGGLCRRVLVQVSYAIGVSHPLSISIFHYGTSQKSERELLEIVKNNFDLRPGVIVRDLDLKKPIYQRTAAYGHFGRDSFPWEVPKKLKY
In series [4] the target is T1, S-adenosylmethionine synthetase (MAT 1 and MAT 2). In words: Inhibition constant was evaluated with kidney (MAT-2) form of rat methionine adenosyltransferase, when methionine was the variable substrate (2 mM). The class given is protein assay. A digest of the protocol: as §1
Series [5] can be described thus: Michaelis constant (KM) was evaluated. Format: ADME.

SMILES strings stand for the structures. Several values for one entry are separate records, joined by “and”; a condition that tells them apart may be missing. Equal entries are not always repeated.

Turning to `Nc1ncnc2c1ncn2[C@@H]1O[C@H](C(CP(=O)(O)OP(=O)(O)NP(=O)(O)O)SCCC(N)C(=O)O)[C@@H](O)[C@H]1O` (stereo not given in full), the inhibition constant Ki turned out to be 11 µM in series [1], 38 µM in series [2], 16 µM in series [3] and 26 µM in series [4].

As to `Nc1ncnc2c1ncn2[C@@H]1O[C@H](C(CP(=O)(O)OP(=O)(O)OP(=O)(O)O)[S+]([O-])CCC(N)C(=O)O)[C@@H](O)[C@H]1O` (stereo not given in full), the Ki in series [1] turned out to be 81 µM; in series [3], 140 µM.

As to `Nc1ncnc2c1ncn2[C@@H]1O[C@H](COP(=O)(O)OP(=O)(O)OP(=O)(O)O)[C@@H](O)[C@H]1O`, the Michaelis-Menten constant (Km) in series [5] was determined as 140 µM.

With `Nc1ncnc2c1ncn2C1OC(CCP(=O)(O)OP(=O)(O)OP(=O)(O)O)[C@@H](O)[C@H]1O` (stereo not given in full), in series [5], the Km was 75 µM and 310 µM.

Turning to `Nc1ncnc2c1ncn2[C@@H]1O[C@H](C(CP(=O)(O)OP(=O)(O)OP(=O)(O)O)SCCC(N)C(=O)O)[C@@H](O)[C@H]1O` (single isomer, unassigned; epimer 1), the values for the Ki in series [1], in series [3] and in series [4] were 32 µM, 39 µM and 62 µM, respectively.

Regarding `Nc1ncnc2c1ncn2[C@@H]1O[C@H](C(CP(=O)(O)OP(=O)(O)OP(=O)(O)O)SCCC(N)C(=O)O)[C@@H](O)[C@H]1O` (single isomer, unassigned; epimer 2), the Ki in series [1] was 148 µM; in series [3], 180 µM; in series [4], 200 µM.

As for `CSCC[C@H](N)C(=O)O` [METHIONINE], in series [5], the Km was 5 µM and 15 µM.
